≈ marks a conversion by molar mass, not a printed value.
How the values were obtained:
Candida parapsilosis [1] = assay: Antimicrobial activity against Candida parapsilosis isolate 44 after 48 hrs by microdilution broth method; type: functional; conditions: Lodderomyces parapsilosis, isolate 44, 48 h
Summary of the method: (§1)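 Yeasts were grown overnight on Sabouraud dextrose agar at 35°C, suspended in water, and adjusted at 530 nm to McFarland 0.5 (approximately 1-5 x 10^6 CFU/ml). They were then diluted 1:100 and 1:20 in RPMI 1640 with 0.165 M MOPS and 2% glucose. Compound in DMSO was tested at ten concentrations, 0.25–256 mg/L, with incubation at 35°C. At 48 h, MIC was read spectrophotometrically as 50% turbidity reduction versus growth control.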

Pichia kudriavzevii [2] = assay: Antimicrobial activity against Candida krusei isolate 43 after 48 hrs by microdilution broth method; type: functional
Candida albicans [3] = assay: Antimicrobial activity against Candida albicans isolate 31 after 48 hrs by microdilution broth method; type: functional; conditions: isolate 31, 48 h; summary of the method: as §1
Pichia kudriavzevii [4] = assay: Antimicrobial activity against Candida krusei isolate 31 after 48 hrs by microdilution broth method; type: functional; conditions: isolate 31, 48 h; summary of the method: as §1
Pichia kudriavzevii [5] = assay: Antimicrobial activity against Candida krusei ATCC 6258 after 48 hrs by microdilution broth method; type: functional; conditions: ATCC 6258, 48 h
Candida tropicalis [6] = assay: Antimicrobial activity against Candida tropicalis isolate 11 after 48 hrs by microdilution broth method; type: functional; conditions: isolate 11, 48 h; summary of the method: as §1
Staphylococcus aureus [7] = assay: Antimicrobial activity against methicillin-susceptible Staphylococcus aureus isolate after 24 hrs by microdilution broth method
Candida parapsilosis [8] = assay: Antimicrobial activity against Candida parapsilosis isolate 19 after 48 hrs by microdilution broth method; type: functional; conditions: Lodderomyces parapsilosis, isolate 19, 48 h; summary of the method: as §1
Candida albicans [9] = assay: Antimicrobial activity against Candida albicans isolate 47 after 48 hrs by microdilution broth method; type: functional; conditions: isolate 47, 48 h; summary of the method: as §1
Nakaseomyces glabratus [10] = assay: Antimicrobial activity against Candida glabrata isolate 46 after 48 hrs by microdilution broth method; type: functional; summary of the method: as §1
[11] = test system: Cryptococcus deneoformans; assay: Antimicrobial activity against Cryptococcus neoformans var. neoformans isolate 30 after 48 hrs by microdilution broth method; type: functional; conditions: isolate 30, 48 h; summary of the method: as §1
Candida parapsilosis [12] = assay: Antimicrobial activity against Candida parapsilosis isolate 26 after 48 hrs by microdilution broth method; type: functional; conditions: Lodderomyces parapsilosis, isolate 26, 48 h; summary of the method: as §1
Candida tropicalis [13] = assay: Antimicrobial activity against Candida tropicalis isolate 22 after 48 hrs by microdilution broth method; type: functional; conditions: isolate 22, 48 h; summary of the method: as §1
Nakaseomyces glabratus [14] = assay: Antimicrobial activity against Candida glabrata isolate 49 after 48 hrs by microdilution broth method; type: functional; summary of the method: as §1
Candida parapsilosis [15] = assay: Antimicrobial activity against Candida parapsilosis ATCC 22019 after 48 hrs by microdilution broth method; type: functional; conditions: Lodderomyces parapsilosis, ATCC 22019, 48 h; summary of the method: as §1
Staphylococcus aureus [16] = assay: Antimicrobial activity against methicillin-resistant Staphylococcus aureus isolate after 24 hrs by microdilution broth method
[17] = test system: Cryptococcus deneoformans; assay: Antimicrobial activity against Cryptococcus neoformans var. neoformans isolate 27 after 48 hrs by microdilution broth method; type: functional; conditions: isolate 27, 48 h; summary of the method: as §1
Pseudomonas aeruginosa [18] = assay: Antimicrobial activity against Pseudomonas aeruginosa isolate 2 after 24 hrs by microdilution broth method; conditions: isolate 2, 24 h
Pichia kudriavzevii [19] = assay: Antimicrobial activity against Candida krusei isolate 48 after 48 hrs by microdilution broth method; type: functional
Candida albicans [20] = assay: Antimicrobial activity against Candida albicans isolate 48 after 48 hrs by microdilution broth method; type: functional; conditions: isolate 48, 48 h; summary of the method: as §1
Candida tropicalis [21] = assay: Antimicrobial activity against Candida tropicalis isolate 33 after 48 hrs by microdilution broth method; type: functional; conditions: isolate 33, 48 h; summary of the method: as §1
Proteus mirabilis = assay: Antimicrobial activity against Proteus mirabilis isolate after 24 hrs by microdilution broth method
Nakaseomyces glabratus [22] = assay: Antimicrobial activity against Candida glabrata isolate 30 after 48 hrs by microdilution broth method; type: functional; summary of the method: as §1
[23] = test system: Cryptococcus deneoformans; assay: Antimicrobial activity against Cryptococcus neoformans var. neoformans isolate 14 after 48 hrs by microdilution broth method; type: functional; conditions: isolate 14, 48 h; summary of the method: as §1
Escherichia coli = assay: Antimicrobial activity against Escherichia coli isolate after 24 hrs by microdilution broth method
Candida albicans [24] = assay: Antimicrobial activity against Candida albicans isolate 41 after 48 hrs by microdilution broth method; type: functional; conditions: isolate 41, 48 h; summary of the method: as §1
[25] = test system: Cryptococcus deneoformans; assay: Antimicrobial activity against Cryptococcus neoformans var. neoformans isolate 25 after 48 hrs by microdilution broth method; type: functional; conditions: isolate 25, 48 h; summary of the method: as §1
Nakaseomyces glabratus [26] = assay: Antimicrobial activity against Candida glabrata isolate 32 after 48 hrs by microdilution broth method; type: functional; conditions: isolate 32, 48 h; summary of the method: as §1
Pseudomonas aeruginosa [27] = assay: Antimicrobial activity against Pseudomonas aeruginosa isolate 1 after 24 hrs by microdilution broth method; conditions: isolate 1, 24 h

SMILES | MIC (Candida parapsilosis [1]) [µg/mL] | MIC (Pichia kudriavzevii [2]) [µg/mL] | MIC (Candida albicans [3]) [µg/mL] | MIC (Pichia kudriavzevii [4]) [µg/mL] | MIC (Pichia kudriavzevii [5]) [µg/mL] | MIC (Candida tropicalis [6]) [µg/mL] | MIC (Staphylococcus aureus [7]) [µg/mL] | MIC (Candida parapsilosis [8]) [µg/mL] | MIC (Candida albicans [9]) [µg/mL] | MIC (Nakaseomyces glabratus [10]) [µg/mL] | MIC [11] [µg/mL] | MIC (Candida parapsilosis [12]) [µg/mL] | MIC (Candida tropicalis [13]) [µg/mL] | MIC (Nakaseomyces glabratus [14]) [µg/mL] | MIC (Candida parapsilosis [15]) [µg/mL] | MIC (Staphylococcus aureus [16]) [µg/mL] | MIC [17] [µg/mL] | MIC (Pseudomonas aeruginosa [18]) [µg/mL] | MIC (Pichia kudriavzevii [19]) [µg/mL] | MIC (Candida albicans [20]) [µg/mL] | other results
Cc1cc(-c2nn(C)c(C)c2/[N+]([O-])=N/C#N)no1 | 128 (≈ 520 µM) | 64 (≈ 260 µM) | 128 (≈ 520 µM) | 128 (≈ 520 µM) | 64 (≈ 260 µM) | > 128 | 16 (≈ 65 µM) | 128 (≈ 520 µM) | > 128 | 128 (≈ 520 µM) | 8 (≈ 32.5 µM) | 128 (≈ 520 µM) | > 128 | 128 (≈ 520 µM) | 128 (≈ 520 µM) | 8 (≈ 32.5 µM) | 4 (≈ 16.2 µM) | > 128 | 128 (≈ 520 µM) | > 128 | MIC (Candida tropicalis [21]): > 128 µg/mL; MIC (Proteus mirabilis): > 128 µg/mL; MIC (Nakaseomyces glabratus [22]): 128 µg/mL (≈ 520 µM); MIC [23]: 4 µg/mL (≈ 16.2 µM); MIC (Escherichia coli): > 128 µg/mL; MIC (Candida albicans [24]): 128 µg/mL (≈ 520 µM); MIC [25]: 8 µg/mL (≈ 32.5 µM); MIC (Nakaseomyces glabratus [26]): 64 µg/mL (≈ 260 µM); MIC (Pseudomonas aeruginosa [27]): > 128 µg/mL
Cc1c(/[N+]([O-])=N/C#N)c(-c2cccs2)nn1C | 8 (≈ 32.4 µM) | 1 (≈ 4.04 µM) | 1 (≈ 4.04 µM) | 0.5 (≈ 2.02 µM) | 0.5 (≈ 2.02 µM) | 8 (≈ 32.4 µM) | 8 (≈ 32.4 µM) | 16 (≈ 64.7 µM) | 1 (≈ 4.04 µM) | 0.25 (≈ 1.01 µM) | 2 (≈ 8.09 µM) | 8 (≈ 32.4 µM) | 16 (≈ 64.7 µM) | 0.25 (≈ 1.01 µM) | 16 (≈ 64.7 µM) | 4 (≈ 16.2 µM) | 2 (≈ 8.09 µM) | > 128 | 0.5 (≈ 2.02 µM) | 1 (≈ 4.04 µM) | MIC (Candida tropicalis [21]): 8 µg/mL (≈ 32.4 µM); MIC (Proteus mirabilis): > 128 µg/mL; MIC (Nakaseomyces glabratus [22]): 0.25 µg/mL (≈ 1.01 µM); MIC [23]: 2 µg/mL (≈ 8.09 µM); MIC (Escherichia coli): > 128 µg/mL; MIC (Candida albicans [24]): 0.5 µg/mL (≈ 2.02 µM); MIC [25]: 2 µg/mL (≈ 8.09 µM); MIC (Nakaseomyces glabratus [26]): 0.25 µg/mL (≈ 1.01 µM); MIC (Pseudomonas aeruginosa [27]): > 128 µg/mL

Source: ChEMBL document CHEMBL1777788, “Synthesis and in vitro antimicrobial activities of new (cyano-NNO-azoxy)pyrazole derivatives” (2011)
